Data from ChEMBL document CHEMBL1157665, “Novel 4-thiazolidinone derivatives as potential antifungal and antibacterial drugs” (2010).
In brackets after ≈: the same amount, converted by molar mass.

What was measured:
Aspergillus niger [1] = experiment: Antifungal activity against Aspergillus niger ATCC 6275 after 72 hrs by serial sub-cultivation method; format: functional; conditions: ATCC 6275, 72 h
Outline: (§1)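 MFC was found by serial sub-cultivation of 2 µl into plates holding 100 µl broth per well, then incubation 72 h at 28 °C. MFC is the lowest concentration with no visible growth, taken as 99.5% killing of the original inoculum. Spore inocula came from malt agar cultures washed with 0.85% saline and 0.1% Tween 80.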

Aspergillus versicolor [2] = experiment: Antifungal activity against Aspergillus versicolor ATCC 11730 after 72 hrs by serial dilution method; format: functional; conditions: ATCC 11730, 72 h
Outline: (§2)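 Fungi were kept on malt agar at 4 °C and sub-cultured monthly. Spores were washed off the agar with sterile 0.85% saline containing 0.1% Tween 80 (v/v). Modified microdilution in 96-well plates. MIC is the lowest concentration with no visible growth under the binocular microscope. Inoculum checked on malt agar for contamination and validity.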

Aspergillus versicolor [3] = experiment: Antifungal activity against Aspergillus versicolor ATCC 11730 after 72 hrs by serial sub-cultivation method; format: functional; conditions: ATCC 11730, 72 h; outline: as §1
Aspergillus flavus [4] = experiment: Antifungal activity against Aspergillus flavus ATCC 9643 after 72 hrs by serial dilution method; format: functional; conditions: ATCC 9643, 72 h; outline: as §2
Aspergillus flavus [5] = experiment: Antifungal activity against Aspergillus flavus ATCC 9643 after 72 hrs by serial sub-cultivation method; format: functional; conditions: ATCC 9643, 72 h; outline: as §1
Fulvia fulva [6] = experiment: Antifungal activity against Fulvia fulva TK 5318 after 72 hrs by serial dilution method; format: functional; conditions: TK 5318, 72 h; outline: as §2
Fulvia fulva [7] = experiment: Antifungal activity against Fulvia fulva TK 5318 after 72 hrs by serial sub-cultivation method; format: functional; conditions: TK 5318, 72 h; outline: as §1
Bacillus cereus [8] = experiment: Antibacterial activity against Bacillus cereus clinical isolate after 24 hrs; format: functional
Outline: (§3)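 Broth microdilution MIC in 96-well plates. Compounds in LB broth with bacterial inoculum of 1.0 × 10^4 cfu per well, from suspensions adjusted with sterile saline to 1.0 × 10⁵ CFU/ml. Incubated 24 h at […] as printed. MIC taken as the lowest concentration with no visible growth under the binocular microscope. OD at 655 nm also read against blank. Streptomycin and ampicillin as positive controls. Duplicate, repeated three times.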

Bacillus cereus [9] = experiment: Antibacterial activity against Bacillus cereus clinical isolate after 72 hrs by serial sub-cultivation method; format: functional
Outline: (§4)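 MBC was found by serial sub-cultivation of 2 µl from the MIC wells into plates holding 100 µl broth per well, then incubation for 72 h. MBC is the lowest concentration with no visible growth, i.e. 99.5% killing of the original inoculum. Bacterial inoculum was 1.0 × 10^4 cfu per well in LB broth. Duplicate, repeated three times.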

Micrococcus flavus [10] = experiment: Antibacterial activity against Micrococcus flavus ATCC 10240 after 24 hrs; format: functional; conditions: ATCC 10240, 24 h; outline: as §3
Micrococcus flavus [11] = experiment: Antibacterial activity against Micrococcus flavus ATCC 10240 after 72 hrs by serial sub-cultivation method; format: functional; conditions: ATCC 10240, 72 h; outline: as §4
Staphylococcus aureus [12] = experiment: Antibacterial activity against Staphylococcus aureus ATCC 6538 after 24 hrs; format: functional; conditions: ATCC 6538, 24 h; outline: as §3
Staphylococcus aureus [13] = experiment: Antibacterial activity against Staphylococcus aureus ATCC 6538 after 72 hrs by serial sub-cultivation method; format: functional; conditions: ATCC 6538, 72 h; outline: as §4
Escherichia coli [14] = experiment: Antibacterial activity against Escherichia coli ATCC 35210 after 24 hrs; format: functional; conditions: ATCC 35210, 24 h; outline: as §3
Escherichia coli [15] = experiment: Antibacterial activity against Escherichia coli ATCC 35210 after 72 hrs by serial sub-cultivation method; format: functional; conditions: ATCC 35210, 72 h; outline: as §4
Pseudomonas aeruginosa [16] = experiment: Antibacterial activity against Pseudomonas aeruginosa ATCC 27853 after 24 hrs; format: functional; conditions: ATCC 27853, 24 h; outline: as §3
Pseudomonas aeruginosa [17] = experiment: Antibacterial activity against Pseudomonas aeruginosa ATCC 27853 after 72 hrs by serial sub-cultivation method; format: functional; conditions: ATCC 27853, 72 h; outline: as §4
Proteus mirabilis [18] = experiment: Antibacterial activity against Proteus mirabilis after 24 hrs; format: functional; outline: as §3
Proteus mirabilis [19] = experiment: Antibacterial activity against Proteus mirabilis after 72 hrs by serial sub-cultivation method; format: functional; outline: as §4
Salmonella typhimurium [20] = experiment: Antibacterial activity against Salmonella Typhimurium ATCC 13311 after 24 hrs; format: functional, Salmonella enterica subsp. enterica serovar Typhimurium; conditions: Salmonella enterica, ATCC 13311, 24 h; outline: as §3
Salmonella typhimurium [21] = experiment: Antibacterial activity against Salmonella Typhimurium ATCC 13311 after 72 hrs by serial sub-cultivation method; format: functional, Salmonella enterica subsp. enterica serovar Typhimurium; conditions: Salmonella enterica, ATCC 13311, 72 h; outline: as §4
Listeria monocytogenes [22] = experiment: Antibacterial activity against Listeria monocytogenes NCTC 7973 after 24 hrs; format: functional; conditions: NCTC 7973, 24 h; outline: as §3
Listeria monocytogenes [23] = experiment: Antibacterial activity against Listeria monocytogenes NCTC 7973 after 72 hrs by serial sub-cultivation method; format: functional; conditions: NCTC 7973, 72 h; outline: as §4
Talaromyces funiculosus [24] = experiment: Antifungal activity against Penicillium funiculosum ATCC 36839 after 72 hrs by serial dilution method; format: functional; conditions: ATCC 36839, 72 h; outline: as §2
Talaromyces funiculosus [25] = experiment: Antifungal activity against Penicillium funiculosum ATCC 36839 after 72 hrs by serial sub-cultivation method; format: functional; conditions: ATCC 36839, 72 h; outline: as §1
Penicillium ochrochloron [26] = experiment: Antifungal activity against Penicillium ochrochloron ATCC 9112 after 72 hrs by serial dilution method; format: functional; conditions: ATCC 9112, 72 h; outline: as §2
Penicillium ochrochloron [27] = experiment: Antifungal activity against Penicillium ochrochloron ATCC 9112 after 72 hrs by serial sub-cultivation method; format: functional; conditions: ATCC 9112, 72 h; outline: as §1
Trichoderma viride [28] = experiment: Antifungal activity against Trichoderma viride IAM 5061 after 72 hrs by serial dilution method; format: functional; conditions: IAM 5061, 72 h; outline: as §2
Trichoderma viride [29] = experiment: Antifungal activity against Trichoderma viride IAM 5061 after 72 hrs by serial sub-cultivation method; format: functional; conditions: IAM 5061, 72 h; outline: as §1
Aspergillus niger [30] = experiment: Antifungal activity against Aspergillus niger ATCC 6275 after 72 hrs by serial dilution method; format: functional; conditions: ATCC 6275, 72 h; outline: as §2
Aspergillus fumigatus [31] = experiment: Antifungal activity against Aspergillus fumigatus plant isolate after 72 hrs by serial dilution method
Aspergillus fumigatus [32] = experiment: Antifungal activity against Aspergillus fumigatus plant isolate after 72 hrs by serial sub-cultivation method

Row | Structure (SMILES) | MFC (Aspergillus niger [1]) | MIC (Aspergillus versicolor [2]) | MFC (Aspergillus versicolor [3]) | MIC (Aspergillus flavus [4]) | MFC (Aspergillus flavus [5]) | MIC (Fulvia fulva [6]) | MFC (Fulvia fulva [7]) | MIC (Bacillus cereus [8]) | MBC (Bacillus cereus [9]) | MIC (Micrococcus flavus [10]) | MBC (Micrococcus flavus [11]) | MIC (Staphylococcus aureus [12]) | MBC (Staphylococcus aureus [13]) | MIC (Escherichia coli [14]) | MBC (Escherichia coli [15]) | MIC (Pseudomonas aeruginosa [16]) | MBC (Pseudomonas aeruginosa [17]) | MIC (Proteus mirabilis [18]) | MBC (Proteus mirabilis [19]) | MIC (Salmonella typhimurium [20]) | also measured
1 | COc1cc(/C=C2\S/C(=N\c3nc(C45CC6CC(CC(C6)C4)C5)cs3)NC2=O)ccc1O | 21.9 µM (≈ 10.2 µg/mL) | 16.4 µM (≈ 7.67 µg/mL) | 21.9 µM (≈ 10.2 µg/mL) | 16.4 µM (≈ 7.67 µg/mL) | 21.9 µM (≈ 10.2 µg/mL) | 11 µM (≈ 5.14 µg/mL) | 21.9 µM (≈ 10.2 µg/mL) | 11 µM (≈ 5.14 µg/mL) | 21.9 µM (≈ 10.2 µg/mL) | 11 µM (≈ 5.14 µg/mL) | 21.9 µM (≈ 10.2 µg/mL) | 21.9 µM (≈ 10.2 µg/mL) | 43.8 µM (≈ 20.5 µg/mL) | 11 µM (≈ 5.14 µg/mL) | 16.4 µM (≈ 7.67 µg/mL) | 16.4 µM (≈ 7.67 µg/mL) | 43.8 µM (≈ 20.5 µg/mL) | 43.8 µM (≈ 20.5 µg/mL) | 65.7 µM (≈ 30.7 µg/mL) | 21.9 µM (≈ 10.2 µg/mL) | MBC (Salmonella typhimurium [21]): 43.8 µM (≈ 20.5 µg/mL); MIC (Listeria monocytogenes [22]): 11 µM (≈ 5.14 µg/mL); MBC (Listeria monocytogenes [23]): 21.9 µM (≈ 10.2 µg/mL); MIC (Talaromyces funiculosus [24]): 16.4 µM (≈ 7.67 µg/mL); MFC (Talaromyces funiculosus [25]): 21.9 µM (≈ 10.2 µg/mL); MIC (Penicillium ochrochloron [26]): 16.4 µM (≈ 7.67 µg/mL); MFC (Penicillium ochrochloron [27]): 21.9 µM (≈ 10.2 µg/mL); MIC (Trichoderma viride [28]): 11 µM (≈ 5.14 µg/mL); MFC (Trichoderma viride [29]): 21.9 µM (≈ 10.2 µg/mL); MIC (Aspergillus niger [30]): 16.4 µM (≈ 7.67 µg/mL); MIC (Aspergillus fumigatus [31]): 16.4 µM (≈ 7.67 µg/mL); MFC (Aspergillus fumigatus [32]): 21.9 µM (≈ 10.2 µg/mL)
2 | COc1ccc(/C=C2\S/C(=N\c3nc(C45CC6CC(CC(C6)C4)C5)cs3)NC2=O)cc1 | 23.1 µM (≈ 10.4 µg/mL) | 17.3 µM (≈ 7.81 µg/mL) | 23.1 µM (≈ 10.4 µg/mL) | 17.3 µM (≈ 7.81 µg/mL) | 23.1 µM (≈ 10.4 µg/mL) | 5.8 µM (≈ 2.62 µg/mL) | 23.1 µM (≈ 10.4 µg/mL) | 23.1 µM (≈ 10.4 µg/mL) | 23.1 µM (≈ 10.4 µg/mL) | 23.1 µM (≈ 10.4 µg/mL) | 46.2 µM (≈ 20.9 µg/mL) | 23.1 µM (≈ 10.4 µg/mL) | 46.2 µM (≈ 20.9 µg/mL) | 11.6 µM (≈ 5.24 µg/mL) | 23.1 µM (≈ 10.4 µg/mL) | 11.6 µM (≈ 5.24 µg/mL) | 23.1 µM (≈ 10.4 µg/mL) | 46.2 µM (≈ 20.9 µg/mL) | 69.3 µM (≈ 31.3 µg/mL) | 11.6 µM (≈ 5.24 µg/mL) | MBC (Salmonella typhimurium [21]): 23.1 µM (≈ 10.4 µg/mL); MIC (Listeria monocytogenes [22]): 23.1 µM (≈ 10.4 µg/mL); MBC (Listeria monocytogenes [23]): 46.2 µM (≈ 20.9 µg/mL); MIC (Talaromyces funiculosus [24]): 11.6 µM (≈ 5.24 µg/mL); MFC (Talaromyces funiculosus [25]): 23.1 µM (≈ 10.4 µg/mL); MIC (Penicillium ochrochloron [26]): 11.6 µM (≈ 5.24 µg/mL); MFC (Penicillium ochrochloron [27]): 23.1 µM (≈ 10.4 µg/mL); MIC (Trichoderma viride [28]): 11.6 µM (≈ 5.24 µg/mL); MFC (Trichoderma viride [29]): 23.1 µM (≈ 10.4 µg/mL); MIC (Aspergillus niger [30]): 17.3 µM (≈ 7.81 µg/mL); MIC (Aspergillus fumigatus [31]): 17.3 µM (≈ 7.81 µg/mL); MFC (Aspergillus fumigatus [32]): 23.1 µM (≈ 10.4 µg/mL)
